From PubChem BioAssay
Hits are enriched below; roughly 0.77% of the tested compounds scored in any of these assays.
hIAP inh: blocks human intestinal alkaline phosphatase | purified IAP, CDP-Star luminescence, 30 min | inhibition, % at 10 µM | actives 0.12% (n = 330,000) | AID 2544;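 active means inhibition reaching a set limit with compound at 10 µM in the primary screen, cut at about 35% in these data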;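 further: plate controls were DMSO wells with enzyme for no effect and no-enzyme buffer wells for full effect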
Target sequence (P09923 whole entry, looked up): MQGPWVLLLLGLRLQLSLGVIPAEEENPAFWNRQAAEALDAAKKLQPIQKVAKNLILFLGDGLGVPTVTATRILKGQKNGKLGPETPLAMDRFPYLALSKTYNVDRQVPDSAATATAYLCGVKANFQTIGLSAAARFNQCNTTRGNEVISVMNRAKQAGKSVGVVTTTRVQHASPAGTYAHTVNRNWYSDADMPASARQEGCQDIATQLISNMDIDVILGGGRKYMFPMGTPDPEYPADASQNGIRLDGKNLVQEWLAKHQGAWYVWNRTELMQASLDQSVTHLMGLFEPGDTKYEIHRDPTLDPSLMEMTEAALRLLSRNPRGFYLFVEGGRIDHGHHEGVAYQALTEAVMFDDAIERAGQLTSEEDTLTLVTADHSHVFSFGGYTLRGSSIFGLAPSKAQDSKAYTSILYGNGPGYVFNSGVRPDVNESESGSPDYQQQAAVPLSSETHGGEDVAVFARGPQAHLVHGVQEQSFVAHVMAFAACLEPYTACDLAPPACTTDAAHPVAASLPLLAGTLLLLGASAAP
bIAP act: increases bovine intestinal alkaline phosphatase activity; purified bovine IAP, CDP-star luminescence, 30 min; hits give high values; fold of DMSO-control signal, blank-subtracted; AID 1016; actives 0.17% (n = 200,000); activation factor at 20 µM;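 active means activation factor of 2 or more at 20 µM, a signal rise over negative controls twice the positive control's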
mIAP inh: mouse IAP inhibition. purified mouse IAP, CDP-Star luminescence, 30 min. inhibition, % at 10 µM. actives 0.2% (n = 330,000). AID 2806;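 active means inhibition of at least 40% at 10 µM in the primary screen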;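 further: plate controls were DMSO with enzyme for no effect and no enzyme wells for full effect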
bIAP inhibitor: intestinal alkaline phosphatase (bovine) inhibition | purified bovine IAP, CDP-star luminescence, 30 min | inhibition, % at 20 µM | 190,000 tested, under 10 active;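 active means over 50% inhibition of intestinal alkaline phosphatase at 20 µM in the single-dose screen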
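Assay system: bovine IAP enzyme; medium: DEA buffer 100 mM, pH 9.8, with MgCl2 1.0 mM, ZnCl2 0.02 mM; doses: 20 µM single dose; incubation: enzyme reaction for 30 min at room temperature; detection: CDP-star luminescence signal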
mIAP act: increases mouse intestinal alkaline phosphatase activity; muIAP, CDP-Star luminescence, 30 min; hits give high values; 1 = vehicle-only enzyme signal, 0 = enzyme-free wells; activation factor at 10 µM; actives 0.24% (n = 330,000); AID 2805;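 active means activation factor of at least 2 at 20 µM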
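System: Mouse IAP enzyme | Also added: CDP-Star substrate | Dosing: Compounds dispensed in DMSO | Schedule: 30 min enzyme-substrate-compound incubation at room temperature | Technique: Chemiluminescence readout | Control set: DMSO-only wells and no-enzyme negative control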
hIAP act: human IAP activation; purified human IAP, CDP-Star luminescence, 30 min; hits give high values; 1 = vehicle-only enzyme, 0 = enzyme-free background; actives 0.16% (n = 330,000); activation factor at 10 µM;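 active means activation factor of the enzyme at least 2-fold when tested at 20 µM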
mIAP inh conf: mouse IAP inhibition confirmation. shares compounds with mIAP inh. purified mouse IAP, CDP-Star luminescence, 30 min. inhibition, % at 10 µM. actives 4.7% (n = 11,000). AID 434971;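 active means inhibition of at least 40% at 10 µM in either of the two replicates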;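 further: plate controls were DMSO wells with enzyme for no effect and buffer wells lacking enzyme for full effect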
* hit, by the source's call; i = inactive; · = no result shown.

SMILES	hIAP inh	bIAP act	mIAP inh	bIAP inhibitor	mIAP act	hIAP act	mIAP inh conf
Cc1ccc(C)c(NS(=O)(=O)c2ccc3[nH]c(=O)oc3c2)c1	-7.0	1.1	84.3*	-6.2	0.157	1.07	88.9*
O=C(CN1C(=O)/C(=C\c2ccco2)SC1=S)Nc1ccc(O)cc1C(=O)O	-10.2	·	70.2*	·	0.298	1.1	80.6*
COc1ccc(CNC(=O)C(=O)NCC2OCCCN2S(=O)(=O)c2cccs2)cc1 (stereo unspecified)	-8.4	·	-5.5	·	1.05	1.08	·
Cc1ccc(N2C(=O)CSCC2=O)cc1	-8.0	1	0.8	4.7	0.992	1.08	·
O=C(Nc1ccc(OC(F)F)cc1)Nc1cccc(C(F)(F)F)c1	-20.5	0.9	-222.4	12.3	3.22*	1.21	-99.2
COc1ccc(C)cc1NC(=O)Nc1ccncc1	-13.9	·	-2.1	·	1.02	1.14	·
O=C1CC(=O)N(Cc2ccco2)C(=O)N1	-5.0	1.3	48.1*	-26.1	0.519	1.05	52.7*
Cc1cccc(NC(=O)NCCCCc2ccccc2)c1	-7.9	·	-131.7	·	2.32*	1.08	-138.4
O=C(Nc1cccc(-c2cccc(F)c2)c1)C1CCN(CC2CCOC2)CC1 (stereo unspecified)	-95.5	·	-78.9	·	1.79	1.96	·
COC(=O)COc1ccc(S(=O)(=O)NCc2ccc3c(c2)OCO3)cc1C	-0.6	·	-7.3	·	1.07	1.01	·
COc1cc(C(=O)NCCCOC(C)C)ccc1OC1CCN(C(C)=O)CC1	4.3	·	3.4	·	0.966	0.957	·
CN(C)S(=O)(=O)c1ccc(NC(=O)COc2cccc3c2OC(C)(C)C3)cc1	0.4	·	-1.8	·	1.02	0.996	·
CC(=O)NNc1ncnc2c1cnn2-c1ccc(C)c(Cl)c1	-57.1	1.1	-18.3	-14.0	1.18	1.57	·
O=Cc1cccc(OC(=O)/C=C/c2ccco2)c1	3.8	·	48.6*	·	0.514	0.962	57.4*
CC(C)C(C(=O)O)N1C(=O)/C(=C/C=C/c2ccco2)SC1=S (stereo unspecified)	-11.0	0.8	65.9*	23.1	0.341	1.11	73.6*
Cc1ccc(Nc2nc(-c3ccc(O)c(O)c3)cs2)nc1	-8.3	0.8	46.0*	20.0	0.54	1.08	52.4*
O=C(CN1C(=O)/C(=C/c2ccccc2)SC1=S)NNC(=O)c1ccccc1O	-58.1	1	41.0*	-3.0	0.59	1.58	43.4*
C[C@H](CO)N1C[C@H](C)[C@@H](CN(C)S(=O)(=O)c2ccccc2)Oc2ccc(NC(=O)NC3CCCCC3)cc2C1=O	1.5	·	-301.6	·	4.02*	0.985	-178.7
Cc1ccc(NC(=S)NC2CCSc3ccccc32)cc1C (stereo unspecified)	-34.7	·	-374.7	·	4.75*	1.35	-171.5
Cc1cc(OCC(=O)OCC(=O)NCC2CCCO2)ccc1Cl (stereo unspecified)	3.3	·	0.3	·	0.997	0.967	·
O=C1/C(=C\c2ccc(O)cc2)SC(=S)N1c1cccnc1	25.1	0.7	19.4	26.1	0.806	0.749	·
O=c1cc(-c2ccc(O)cc2)oc2c1ccc1ccccc12	-8.9	·	3.9	·	0.961	1.09	·
O=C(Nc1ccc(F)c(Cl)c1)Nc1csc2ccccc12	7.8	·	-386.9	·	4.87*	0.922	-115.2
CC(=O)NC(=S)Nc1ccc(NC(=S)NC(=O)/C=C/c2ccco2)cc1	9.5	·	15.0	·	0.85	0.905	·
Cc1ccc2[nH]c3c(NCc4ccccc4)ncnc3c2c1	-50.8	·	-204.3	·	3.04*	1.51	-148.9
SMILES	hIAP inh	bIAP act	mIAP inh	bIAP inhibitor	mIAP act	hIAP act	mIAP inh conf
CC(=O)NN1C(=O)/C(=C\c2ccc(O)cc2)SC1=S	32.4	0.5	27.5	·	0.725	0.676	·
S=c1nc(-c2sccc2OCc2ccc(Cl)cc2Cl)[nH][nH]1	-55.0	1.3	4.4	-30.5	0.956	1.55	·
COc1ccc([C@H]2CC(=O)C=C(c3cccc4c3Oc3ccccc3S4)C2)cc1OC	-5.8	·	8.5	·	0.915	1.06	·
O=C(CN1CCN(c2ccccc2F)CC1)c1ccc(O)c(O)c1	14.8	·	45.3*	·	0.547	0.852	50.6*
O=C1C[C@@H](c2ccccc2)Oc2cc(O)cc(O)c21	11.9	·	5.7	·	0.943	0.881	·
CC(=O)NN1C(=O)/C(=C/c2ccc(Br)o2)SC1=S	-2.6	0.8	67.2*	17.2	0.328	1.03	74.9*
COc1ccc(CNc2ncnc3c2[nH]c2cc(OC)c(OC)cc23)cc1	-5.7	·	-84.9	·	1.85	1.06	·
